Source: PubChem (several laboratories)
PAFAH1B2 FP inh = inhibitors of human PAFAH1B2; P68402; recombinant PAFAH1B2, FP-rhodamine activity probe, fluorescence polarization; inhibition, % at 3.39 µM; 1.2% of 340,000 active;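 active = inhibition above the mean of all tested compounds plus 3 SD, cut at about 24% in these data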;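 note: 0% = enzyme with DMSO and 100% = wells lacking PAFAH1B2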
pPAFAH FP inh = pPAFAH (human) enzyme inhibition; Q13093; recombinant pPAFAH, FP-rhodamine probe fluorescence polarization; inhibition, % at 3.39 µM; 1.5% of 330,000 active;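 active = inhibition above the mean inhibition across the screen plus 3 SD, cut at about 25% in these data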;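 note: inhibitors block binding of the rhodamine activity-based probe so polarization drops; 0% = enzyme with DMSO and 100% = wells lacking pPAFAH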
Target sequence (Q13093 whole entry, looked up): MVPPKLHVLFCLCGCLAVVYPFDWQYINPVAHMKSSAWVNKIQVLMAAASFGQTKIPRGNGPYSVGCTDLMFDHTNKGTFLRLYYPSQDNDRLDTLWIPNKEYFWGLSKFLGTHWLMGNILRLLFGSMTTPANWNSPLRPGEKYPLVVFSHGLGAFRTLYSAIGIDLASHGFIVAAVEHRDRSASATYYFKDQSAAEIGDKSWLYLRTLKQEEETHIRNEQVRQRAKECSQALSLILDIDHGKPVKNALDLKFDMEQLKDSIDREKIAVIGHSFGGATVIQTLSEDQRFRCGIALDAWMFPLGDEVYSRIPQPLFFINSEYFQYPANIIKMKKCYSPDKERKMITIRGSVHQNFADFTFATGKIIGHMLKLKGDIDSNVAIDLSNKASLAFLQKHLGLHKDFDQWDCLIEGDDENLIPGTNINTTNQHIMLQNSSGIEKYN
Apaf-1 inh = human Apaf-1 inhibition; O14727; reconstituted apoptosome caspase-3 activity, DEVD-Rh110 fluorescence; inhibition, % at 20 µM; 0.71% of 330,000 active; AID 489030; active = inhibition of at least 40% at 20 µM;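 note: plate controls were DMSO wells for no effect and DEVD-CHO caspase inhibitor wells for full effect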
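Material: biochemical Apaf-1 apoptosome reconstitution. Medium: Hepes buffer, pH 7.5. Also added: cytochrome c activation, bis-DEVD rhodamine 110 substrate. Timing: 30 min compound preincubation, 50 min activation, room temperature. Measured by: rhodamine 110 fluorescence at Ex 480/Em 540 nm.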
PAFAH1B3 inh = inhibitors of human PAFAH1B3; Q15102; recombinant PAFAH1B3, FP-rhodamine probe, fluorescence polarization; inhibition, % at 3.39 µM; 0.28% of 340,000 active;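 active = inhibition above the screen-wide average of all tested compounds plus 3 SD, cut at about 25% in these data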;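 note: 0% = enzyme with DMSO only and 100% = wells lacking PAFAH1B3 protein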
PAFAH2 inh = inhibitors of human PAFAH2. inhibition, % at 3.39 µM. recombinant PAFAH2, FP-rhodamine activity probe, fluorescence polarization. 0.99% of 340,000 active. Q99487. AID 492956;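 active = inhibition above the mean over all tested compounds plus 3 SD, cut at about 30% in these data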;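 note: inhibitors block probe labeling of enzyme so polarization drops; 0% = enzyme with DMSO and 100% = wells lacking PAFAH2 protein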
Apaf-1 inh conf = confirmation of Apaf-1 inhibitors; shares compounds with Apaf-1 inh; reconstituted apoptosome, caspase-3 DEVD-Rh110 fluorescence; inhibition, % at 20 µM; 25% of 1,800 active; AID 504614;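 active = mean inhibition of at least 40% at 20 µM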;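 note: plate controls were DMSO wells for no effect and DEVD-CHO caspase inhibitor control wells for full effect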
Rh110 interf inh = Rh110 signal interference in Apaf-1 inhibitor counter-screen | shares compounds with Apaf-1 inh | Rh110 fluorescence interference, quenched caspase reaction | activation (fluorescence interference), % at 20 µM | 1,800 tested, under 10 active;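 active = signal rise of 40% or more at 20 µM, treated as a fluorescence artifact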
Apaf1 inh interf = counter-screen for Apaf-1 inhibitors: fluorescence interference, dose response; shares compounds with Apaf-1 inh; fluorescence interference counterscreen, Apaf-1 assay format; IC50, µM; 460 tested, under 10 active; call rule not given here
* hit, by the source's call; . = not tested or not shown. Sampled rows, rich in hits. Any-hit rate of the full collection: about 3.1%.

SMILES	PAFAH1B2 FP inh	pPAFAH FP inh	Apaf-1 inh	PAFAH1B3 inh	PAFAH2 inh	Apaf-1 inh conf	Rh110 interf inh	others
O=C(O)c1ccccc1C(=O)OCc1ccccc1	0	-1	-5	3	4	.	.
C#CCOCCOCCOCCNc1nc(N2CCN(C(=O)[C@H](CCCCN)n3cc([C@@H](N)CC(N)=O)nn3)CC2)nc(N2CCN(C(=O)[C@H](CCCCN)n3cc([C@@H](N)CC(N)=O)nn3)CC2)n1	5	-1	55*	3	3	5	3
Cn1cc(C(=O)N2CCCC(Nc3ccc(F)cc3)C2)c2ccccc21 (stereo not drawn)	9	2	10	10	10	.	.
Cc1ccc(NC(=S)Nc2cccc3cnccc23)c(C)c1	-1	7	96*	5	2	13	0
Cc1ccc(OCC(=O)N/N=C\c2c(C)n(C)c3ccccc23)c([N+](=O)[O-])c1	6	15	42*	8	14	12	6
O=C(O)c1ccccc1C(=O)c1ccc(Oc2ccccc2)cc1	3	-2	-3	7	11	.	.
CCC12CCCN3CCc4c(n(c5ccccc45)C(O)(C(=O)OC)C1)C32 (stereo not drawn)	6	12	41*	13	11	18	0
CCCCCCOc1ccc(/C(C)=N/NC2=NCCN2)cc1[N+](=O)[O-]	2	8	54*	15	0	45*	11	Apaf1 inh interf=>100
Cc1c(OCC(=O)N2CCC(C(=O)NCCCC(=O)O)CC2)ccc2c1oc(=O)c1ccccc12	5	3	-1	14	13	.	.
Cc1ccc(NC(=O)c2ncn(CC(=O)N[C@H](CO)Cc3c[nH]c4ccccc34)n2)cc1C	3	4	74*	-1	-7	7	11
Cc1ccc(NC(=O)CN2C(=O)S/C(=C/c3ccc(-c4cc(C(=O)O)ccc4C)o3)C2=O)cc1C	-7	18	42*	-6	-25	38	10
COc1ccc(-c2ccc(C(c3c(C)[nH][nH]c3=O)c3c(C)[nH][nH]c3=O)o2)c([N+](=O)[O-])c1	8	.	75*	2	4	19	-1
Cc1nn(-c2ccccn2)c2c1C(=O)C(Br)CC2 (stereo not drawn)	2	.	.	12	1	.	.
COc1ccc(Cc2cc(NCc3ccccc3)c3ncn(C(C)C)c3c2)cc1	-2	24	35	9	7	.	.
CC(Sc1nnc(C(C)Oc2ccccc2F)o1)C(=O)NCc1ccc2c(c1)OCO2 (stereo not drawn)	1	5	3	1	-5	.	.
COc1cc(CNCCc2ccc(S(N)(=O)=O)cc2)ccc1OCc1ccc(Cl)cc1	12	3	-19	8	-1	.	.
CN(CC(=O)Nc1ccc(Cl)cc1)C(=O)CNC(=O)Cc1cccc2ccccc12	3	-4	18	-4	-4	.	.
C#CCOCCOCCOCCNc1nc(N2CCN(C(=O)[C@H](CCCCN)n3cc(CN)nn3)CC2)nc(N2CCN(C(=O)[C@H](CCCCN)n3cc([C@@H](N)[C@H](C)CC)nn3)CC2)n1	2	-2	40*	-4	3	6	-1
CCOc1ccc(CNS(=O)(=O)c2cccs2)cc1OCC	2	0	-4	10	4	.	.
CCN(CC)c1ccc(/C=N/N2C(C)CCCC2C)c(O)c1 (stereo not drawn)	0	2	17	-10	-12	.	.
Nc1nonc1-n1nnc(C(=O)N/N=C/c2ccccc2Br)c1CN1CCCC1	-3	-4	5	4	-11	.	.
CCCCCCCCCCOC(=O)Cn1c(COc2cccc(C)c2)[n+](C)c2ccccc21	0	12	79*	-2	-6	77*	34	Apaf1 inh interf=>100
Oc1c(Br)cc(Br)cc1C=Nc1ccc2[nH]ncc2c1	1	8	84*	8	1	34	7
CC(C)=CCC/C(C)=C/CNC(=O)C[C@H]1C[C@H](C(=O)N2CCOCC2)[C@@]2(C)c3[nH]c4cc(-c5ccco5)ccc4c3CCN2C1=O	3	25*	44*	1	5	17	3
C#CCOCCOCCOCCNc1nc(N2CCN(C(=O)[C@H](CCCCN)n3cc([C@@H](N)[C@H](C)CC)nn3)CC2)nc(N2CCN(C(=O)[C@H](CCC(=O)O)n3cc([C@@H](N)CCCCN)nn3)CC2)n1	5	5	47*	7	-4	-4	-2
SMILES	PAFAH1B2 FP inh	pPAFAH FP inh	Apaf-1 inh	PAFAH1B3 inh	PAFAH2 inh	Apaf-1 inh conf	Rh110 interf inh	others
O=C1CCC[C@@H]2[C@@H](Cc3ccccc3)[C@H](N3CCN(c4ccccc4)CC3)C[C@@H]3CCN1[C@@H]32	-1	.	.	-1	6	.	.
C#CCOCCOCCOCCNc1nc(N2CCN(C(=O)CCCCCCCCCCNC(=O)[C@H]([C@@H](C)CC)n3cc(CCCCCN)nn3)CC2)nc(N2CCN(C(=O)CCCCCCCCCCNC(=O)[C@H](CCCCN)n3cc(CCCC(=O)O)nn3)CC2)n1	-1	0	56*	10	-1	28	20
CCOC(=O)c1ccc(N2CSC3=C(C#N)C(c4cccs4)CC(=O)N3C2)cc1 (stereo not drawn)	10	8	55*	2	-1	18	2
CN1CCN(C(=O)c2cc([N+](=O)[O-])ccc2Cl)CC1	-1	-5	-9	9	4	.	.
COc1cc(/C=C2\C(=O)N(CCC#N)N=C2C)ccc1OCC(=O)Nc1ccccc1	1	-1	93*	11	-3	7	-2
CN(CCC#N)C(=O)COC(=O)C1c2ccccc2Oc2ccccc21	4	2	3	-4	-10	.	.
CC(C)(O)CC[C@@H](O)[C@](C)(O)C1CC[C@@]2(O)C3=CC(=O)[C@]4(O)C[C@@H](O)[C@@H](O)C[C@]4(C)C3CC[C@]12C (stereo partly drawn)	-2	1	5	1	-5	.	.
C#CCOCCOCCOCCNc1nc(N2CCN(C(=O)CCCCCCCCCCNC(=O)[C@H]([C@@H](C)CC)n3cc(CCCCN=C(N)N)nn3)CC2)nc(N2CCN(C(=O)CCCCCCCCCCNC(=O)[C@H](CCCCN)n3cc(C)nn3)CC2)n1	.	-1	73*	.	.	63*	13	Apaf1 inh interf=>100
Cc1ccc(N(CC(=O)N/N=C/c2ccc(OC3CSC3)cc2)S(=O)(=O)c2ccccc2)c(C)c1	-17	-1	63*	-22	-39	18	0
CN(CC(=O)Nc1ccc(F)cc1)C(=O)COC(=O)c1ccc(-c2ccccc2)cc1	-4	6	10	0	-1	.	.
CCCCN([C@H](CO)C(C)C)S(=O)(=O)c1ccccc1Br	1	-2	12	11	4	.	.
Cc1c(CCOC(=O)c2ccc(Cl)cc2Cl)sc[n+]1CC(=O)c1ccc(Br)cc1	-1	7	71*	1	-6	29	9
COCc1cc(=O)n2[nH]cc(-c3ccccc3)c2n1	6	5	6	7	-3	.	.
C#CCOCCOCCOCCNc1nc(N2CCN(C(=O)[C@H](CCCCN)n3cc(CCCC)nn3)CC2)nc(N2CCN(C(=O)[C@H](CCCCN)n3cc(CCCC)nn3)CC2)n1	0	0	50*	10	5	11	-3
COc1ccc(C(=O)NNC(=S)NC(=O)c2ccc(F)cc2)cc1Br	.	5	11	.	.	.	.
CCCCn1c(NC(=O)c2ccccc2Cl)c(C#N)c2nc3ccccc3nc21	36*	27*	93*	60*	37*	59*	-1	Apaf1 inh interf=>100
COc1ccc(/C=C2\SC(c3ccc(C)cc3)=NC2=O)cc1OC	7	-1	16	7	27	.	.
Cc1ccc(S(=O)(=O)NCC(=O)OCc2csc(-c3ccccc3)n2)cc1	2	5	14	2	-8	.	.
CC1=NN(c2ccc(F)cc2)C(=O)C1C(c1cccc(O)c1)c1c(C)[nH]n(-c2ccc(F)cc2)c1=O (stereo not drawn)	2	1	91*	3	8	20	-4
C[C@H](CO)N1C[C@H](C)[C@@H](CN(C)CC2CCCCC2)Oc2c(NC(=O)CCC(F)(F)F)cccc2C1=O	2	-2	41*	11	2	18	17
COC(=O)C1=C(C)N(Cc2ccccc2)C(=NCc2ccc(OC)cc2)N[C@H]1c1cccc(F)c1	4	-9	56*	9	-3	11	9
Cn1c(CNC(=O)c2ccc(Cl)cc2)nnc1SCC(=O)NC1CCCC1	3	1	0	3	6	.	.
